Assay results published in ChEMBL document CHEMBL1143977, “Disruption of Kv1.1 N-type inactivation by novel small molecule inhibitors (disinactivators)” (Bioorg Med Chem, 2008).
The source made the active and inactive calls. No cut-off for these calls is given here.

How the values were obtained:
[1] = biological target: T1, Potassium voltage-gated channel subfamily A member 1 (Homo sapiens, UniProt Q09470); test: Inhibition of Kvbeta-1-mediated inactivation of Kv1.1 channel expressed in xenopus oocytes at 150 uM by voltage clamp assay; assay type: cell-based; parameters: scale not given: the % may be the effect or the level left; settings: Oocyte
[2] = biological target: T2, A-type voltage-gated potassium channel KCND2 (Homo sapiens) (UniProt Q9NZV8); test: Inhibition of Kv4.2 channel inactivation expressed in xenopus oocytes at 30 uM by voltage clamp assay; assay type: cell-based; settings: Oocyte
T2 sequence (whole entry): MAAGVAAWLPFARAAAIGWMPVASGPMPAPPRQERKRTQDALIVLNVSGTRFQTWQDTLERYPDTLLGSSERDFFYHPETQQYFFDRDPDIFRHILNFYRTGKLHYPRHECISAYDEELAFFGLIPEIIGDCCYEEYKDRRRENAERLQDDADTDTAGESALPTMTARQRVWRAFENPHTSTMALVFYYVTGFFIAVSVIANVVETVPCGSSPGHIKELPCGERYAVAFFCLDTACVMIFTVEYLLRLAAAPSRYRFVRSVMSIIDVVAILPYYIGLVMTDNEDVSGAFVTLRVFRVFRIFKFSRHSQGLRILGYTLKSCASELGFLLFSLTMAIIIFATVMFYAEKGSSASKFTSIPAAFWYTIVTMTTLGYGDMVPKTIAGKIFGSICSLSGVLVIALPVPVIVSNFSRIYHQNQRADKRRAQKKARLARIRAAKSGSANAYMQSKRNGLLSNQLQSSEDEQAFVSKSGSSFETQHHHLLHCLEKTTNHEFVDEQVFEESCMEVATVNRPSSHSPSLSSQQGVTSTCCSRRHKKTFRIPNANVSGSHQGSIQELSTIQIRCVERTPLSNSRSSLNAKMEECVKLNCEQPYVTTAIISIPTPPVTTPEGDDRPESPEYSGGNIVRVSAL

[3] = biological target: T3, Potassium voltage-gated channel subfamily A member 4 (Homo sapiens, UniProt P22459); test: Inhibition of Kv1.4 channel inactivation expressed in xenopus oocytes at 50 uM by voltage clamp assay; assay type: cell-based; parameters: scale not given: the % may be the effect or the level left; settings: Oocyte
How it was run: (§1)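 Kv1.4 expressed in stage V–VI Xenopus oocytes and recorded 1–4 days after injection. Two-electrode voltage clamp in perfused ND-96 (pH 7.6), held at −80 mV with 200 ms steps to +50 mV. Compound up to 50 µM, current followed 2–8 min after application. Disinactivation = 100·Iss/Ipeak, three experiments.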

[4] = test system: Mus musculus; test: Anticonvulsant activity in ip dosed CF1 mouse assessed as inhibition of pentylenetetrazole-induced seizure; assay type: functional
How it was run: (§2)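 Male CF-1 mice, 20–25 g, free access to food and water. Compound in 2% Tween 80/1% methylcellulose/saline given ip 30 min before PTZ 85 mg/kg sc. Mice observed 30 min in individual chambers. Groups of eight scored for presence or absence of clonic seizure (forelimb and hindlimb paddling with loss of righting). ED50 in mg/kg, or number of mice seizing out of eight.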

[5] = biological target: T1, Potassium voltage-gated channel subfamily A member 1; test: Inhibition of Kvbeta-1-mediated inactivation of Kv1.1 channel expressed in xenopus oocytes at 200 uM by voltage clamp assay; assay type: cell-based; parameters: scale not given: the % may be the effect or the level left; settings: Oocyte
[6] = biological target: T1, Potassium voltage-gated channel subfamily A member 1; test: Inhibition of Kvbeta-1-mediated inactivation of Kv1.1 channel expressed in xenopus oocytes at 50 uM by voltage clamp assay; assay type: cell-based; parameters: scale not given: the % may be the effect or the level left; settings: Oocyte
How it was run: (§3)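 Stage V–VI Xenopus oocytes injected with ~0.5–5 ng mRNA and kept 1–4 days in ND-96 (pH 7.6). Either Kv1.1 plus Kvβ1 RNA at 1:160, or a chimera (Kvβ1 residues 1–70 fused through a Ser to Kv1.1 N-terminus). Two-electrode clamp in perfused ND-96 with 3 M KCl electrodes. Held at −80 mV, stepped 200 ms to +50 mV. Disinactivation = 100·Iss/Ipeak, ≥3 experiments, mean ± SEM. EC50 from logistic fit.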

[7] = test system: Mus musculus; test: Anticonvulsant activity in CF1 mouse assessed as inhibition of pentylenetetrazole-induced seizure at 100 mg/kg, ip; assay type: functional, organism-based; parameters: dose 100 mg/kg; how it was run: as §2
[8] = biological target: T1, Potassium voltage-gated channel subfamily A member 1; test: Inhibition of Kv-beta-1 mediated inactivation of Kv1.1 channel assessed as intracellular calcium accumulation in Tsa201 cells at 50 uM by FLIPR assay
[9] = biological target: T1, Potassium voltage-gated channel subfamily A member 1; test: Inhibition of Kv-beta-1 mediated inactivation of Kv1.1 channel assessed as intracellular calcium accumulation in Tsa201 cells at 50 uM by FLIPR assay; assay type: cell-based
How it was run: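 Tsa201 cells plated at 50,000/well and used the following day. Loaded with 3 µM Fluo-4 AM in HBSS with 2.5 mM probenecid, 60 min at 37 °C, then washed into calcium-free HBSS. Baseline read 5 s, compound added at final 50 µM (A23187 reference at 10 µM), fluorescence followed 3 min. Signal normalized to background. BAPTA-AM 10 µM counter-check for autofluorescence.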

[10] = biological target: T4, Voltage-gated potassium channel subfamily A member 1/beta-1 (Homo sapiens, UniProt Q09470+Q14722); test: Inhibition of Kv1.1/Kvbeta1 N terminal chimera channel inactivation expressed in xenopus oocytes at 50 uM by voltage clamp assay; assay type: cell-based; parameters: scale not given: the % may be the effect or the level left; settings: Oocyte; how it was run: as §3
[11] = biological target: T1, Potassium voltage-gated channel subfamily A member 1; test: Inhibition of Kvbeta-1-mediated inactivation of Kv1.1 channel expressed in xenopus oocytes by voltage clamp assay; assay type: cell-based, Oocyte; how it was run: as §3
[12] = biological target: T3, Potassium voltage-gated channel subfamily A member 4; test: Inhibition of Kv1.4 channel inactivation expressed in xenopus oocytes by voltage clamp assay; assay type: cell-based, Oocyte; how it was run: as §1
[13] = biological target: T4, Voltage-gated potassium channel subfamily A member 1/beta-1; test: Inhibition of Kv1.1/Kvbeta1 N terminal chimera channel inactivation expressed in xenopus oocytes by voltage clamp assay; assay type: cell-based, Oocyte; how it was run: as §3

T1 sequence (Q09470 whole entry): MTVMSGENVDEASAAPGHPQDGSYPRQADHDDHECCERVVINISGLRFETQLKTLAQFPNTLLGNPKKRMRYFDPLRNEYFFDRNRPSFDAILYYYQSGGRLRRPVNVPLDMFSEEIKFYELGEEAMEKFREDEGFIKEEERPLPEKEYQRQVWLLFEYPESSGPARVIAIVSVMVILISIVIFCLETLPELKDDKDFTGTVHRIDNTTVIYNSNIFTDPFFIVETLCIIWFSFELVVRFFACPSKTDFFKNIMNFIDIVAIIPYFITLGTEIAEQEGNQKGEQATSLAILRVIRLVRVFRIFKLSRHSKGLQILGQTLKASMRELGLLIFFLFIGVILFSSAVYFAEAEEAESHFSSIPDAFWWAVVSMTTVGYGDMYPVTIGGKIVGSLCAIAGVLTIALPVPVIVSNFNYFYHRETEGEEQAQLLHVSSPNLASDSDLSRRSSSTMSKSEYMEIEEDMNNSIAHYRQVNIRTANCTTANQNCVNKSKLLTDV
T3 sequence (P22459 whole entry, the tested form may be a part): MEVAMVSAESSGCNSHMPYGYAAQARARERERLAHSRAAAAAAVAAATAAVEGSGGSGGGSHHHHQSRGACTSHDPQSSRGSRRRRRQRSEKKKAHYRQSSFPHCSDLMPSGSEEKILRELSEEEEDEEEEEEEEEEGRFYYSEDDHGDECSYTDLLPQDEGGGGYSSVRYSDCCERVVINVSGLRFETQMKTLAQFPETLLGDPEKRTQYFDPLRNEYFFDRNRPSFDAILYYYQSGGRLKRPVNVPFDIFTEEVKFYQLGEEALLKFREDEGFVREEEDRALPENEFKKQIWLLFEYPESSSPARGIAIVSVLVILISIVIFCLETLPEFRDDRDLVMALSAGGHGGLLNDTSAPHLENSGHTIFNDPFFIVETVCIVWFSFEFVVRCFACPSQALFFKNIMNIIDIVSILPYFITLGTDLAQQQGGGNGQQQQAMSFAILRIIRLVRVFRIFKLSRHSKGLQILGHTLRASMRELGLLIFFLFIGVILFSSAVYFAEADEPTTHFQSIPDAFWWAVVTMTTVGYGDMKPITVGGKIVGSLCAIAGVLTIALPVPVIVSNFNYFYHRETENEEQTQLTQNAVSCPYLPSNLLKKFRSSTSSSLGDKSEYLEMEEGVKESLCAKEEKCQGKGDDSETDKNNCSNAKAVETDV
T4 sequence (Q09470 whole entry): as the sequence (Q09470 whole entry) above
T4 sequence (Q14722 whole entry): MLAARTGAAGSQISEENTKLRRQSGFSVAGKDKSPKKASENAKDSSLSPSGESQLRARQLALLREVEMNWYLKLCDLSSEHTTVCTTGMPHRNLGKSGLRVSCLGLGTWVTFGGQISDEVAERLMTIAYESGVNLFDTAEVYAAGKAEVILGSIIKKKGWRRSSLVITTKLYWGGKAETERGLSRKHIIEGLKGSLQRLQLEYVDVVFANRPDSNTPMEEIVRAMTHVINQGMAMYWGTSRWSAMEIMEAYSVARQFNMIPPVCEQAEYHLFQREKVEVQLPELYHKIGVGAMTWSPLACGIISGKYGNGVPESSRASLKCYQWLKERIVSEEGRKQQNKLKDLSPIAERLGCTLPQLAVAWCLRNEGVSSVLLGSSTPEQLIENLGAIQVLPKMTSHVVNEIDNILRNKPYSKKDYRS

Activity [2]	Activity [6]	Structure (SMILES)	ED50 [4]	also measured
inactive		CC1(C)CC(=O)C(C(=O)Nc2ccc(Cl)cc2C(F)(F)F)C(=O)C1	66 mg/kg	Activity [1]: 45%; Activity [3]: 5%
inactive	18.5%	CC1(C)CC(=O)C(C(=O)Nc2cccc(C(F)(F)F)c2)C(=O)C1	32 mg/kg	Activity [5]: 40%
inactive	96.3%	O=C(Nc1ccc([N+](=O)[O-])cc1)C1C(=O)C2=C(CCCC2)C1=O		Activity [7]: inactive; Activity [8]: Active; Activity [9]: Active
inactive	18.8%	C[C@@]1(c2ccccc2)NC(=O)N(C(=O)C2=Cc3cc(Cl)ccc3OC2)C1=O		Activity [10]: 37%
inactive		O=[N+]([O-])C1(Br)COC(c2ccccc2)OC1 (stereo not drawn)		EC50 [11]: 7.1 µM; EC50 [12]: 1.3 µM; EC50 [13]: 8.9 µM
inactive	52.5%	CC1(c2ccccc2)NC(=O)N(C(=O)/C=C/c2ccc(F)cc2)C1=O (stereo not drawn)		Activity [10]: 34%
inactive		CC1(C)OCC(Br)([N+](=O)[O-])CO1	139 mg/kg	EC50 [11]: 4.3 µM; EC50 [12]: 2.3 µM; EC50 [13]: 16.7 µM
